In experiment [1] the target is Histone deacetylase. Put plainly: Inhibition of class 1 HDAC (unknown origin). The format is protein assay, Homo sapiens.
Experiment [2] deals with OVCAR-5. Put plainly: Growth inhibition of human OVCAR5 cells by sulforhodamine B colorimetric method. It counts as functional. The method in brief: (§1)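 Tested in a human cancer cell line panel. Five concentrations were used per compound, spanning either 10^-10–10^-6 M or 10^-8–10^-4 M. Growth was read by sulforhodamine B colorimetry.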
A general note: In SRB staining, fixed cells bind dye roughly in proportion to their protein.

The nature of experiment [3]: Growth inhibition of human HCC2998 cells by sulforhodamine B colorimetric method. The format is functional. As to conditions: HCC 2998. The method in brief: as §1
The test system of experiment [4] is SNB-78. Put plainly: Growth inhibition of human SNB78 cells by sulforhodamine B colorimetric method. The format is functional. The method in brief: as §1
The nature of experiment [5]: Growth inhibition of human HBC5 cells by sulforhodamine B colorimetric method. It counts as functional. The essentials: as §1
For experiment [6], the system named is MKN-7. Put plainly: Growth inhibition of human MKN7 cells by sulforhodamine B colorimetric method. The format is functional. The method in brief:
as §1

Experiment [7] relates to NCI-H522. Put plainly: Growth inhibition of human NCI-H522 cells by sulforhodamine B colorimetric method. It counts as functional. The method in brief:
as §1

The test system of experiment [8] is A549. Put plainly: Growth inhibition of human A549 cells by sulforhodamine B colorimetric method. It counts as functional. The essentials:
as §1

Experiment [9] concerns HT-29. Put plainly: Growth inhibition of human HT-29 cells by sulforhodamine B colorimetric method. The format is functional. The method in brief:
as §1

A short description of experiment [10]: Growth inhibition of human MKN1 cells by sulforhodamine B colorimetric method. The format is functional. As to conditions: MKN-1. The essentials: as §1
Experiment [11] relates to MDA-MB-231. Put plainly: Growth inhibition of human MDA-MB-231 cells by sulforhodamine B colorimetric method. The format is functional. The essentials:
as §1

Experiment [12] deals with PC-3. Put plainly: Growth inhibition of human PC3 cells by sulforhodamine B colorimetric method. It counts as functional. The method in brief: as §1
Experiment [13] concerns OVCAR-4. Put plainly: Growth inhibition of human OVCAR4 cells by sulforhodamine B colorimetric method. The format is functional. The essentials:
as §1

Experiment [14] deals with SK-OV-3. Put plainly: Growth inhibition of human SKOV3 cells by sulforhodamine B colorimetric method. It counts as functional. The method in brief: as §1
Experiment [15] relates to DMS-273. Put plainly: Growth inhibition of human DMS273 cells by sulforhodamine B colorimetric method. It counts as functional. The essentials: as §1
Experiment [16] relates to SF-539. Put plainly: Growth inhibition of human SF539 cells by sulforhodamine B colorimetric method. It counts as functional. The method in brief: as §1
For experiment [17], the system named is NCI-H460. Put plainly: Growth inhibition of human NCI-H460 cells by sulforhodamine B colorimetric method. The format is functional. The method in brief: as §1
Experiment [18] relates to MKN-28. Put plainly: Growth inhibition of human MKN28 cells by sulforhodamine B colorimetric method. It counts as functional. The method in brief:
as §1

Experiment [19] concerns HCT-15. Put plainly: Growth inhibition of human HCT15 cells by sulforhodamine B colorimetric method. The format is functional. The method in brief:
as §1

The subject of experiment [20] is SF-268. Put plainly: Growth inhibition of human SF268 cells by sulforhodamine B colorimetric method. It counts as functional. The method in brief: as §1
The subject of experiment [21] is NCI-H226. Put plainly: Growth inhibition of human NCI-H226 cells by sulforhodamine B colorimetric method. It counts as functional. The essentials:
as §1

Experiment [22] deals with DU-145. Put plainly: Growth inhibition of human DU145 cells by sulforhodamine B colorimetric method. It counts as functional. The method in brief: as §1
For experiment [23], the target named is Protein deacetylase HDAC6 (Mus musculus, UniProt Q9Z2V5). Put plainly: Inhibition of mouse HDAC6 using Ac-KGLGK(Ac)-MCA as substrate after 30 mins by fluorescence assay.
In experiment [24] the test system is MKN-45. Put plainly: Growth inhibition of human MKN45 cells by sulforhodamine B colorimetric method. The format is functional. The essentials: as §1
For experiment [25], the system named is U-251. Put plainly: Growth inhibition of human U251 cells by sulforhodamine B colorimetric method. It counts as functional. The essentials: as §1
Experiment [26] in a line: Growth inhibition of human HBC4 cells by sulforhodamine B colorimetric method. The format is functional. The essentials: as §1
The nature of experiment [27]: Growth inhibition of human BSY1 cells by sulforhodamine B colorimetric method. The format is functional. As to conditions: BSY-1. The essentials: as §1
The subject of experiment [28] is NCI-H23. Put plainly: Growth inhibition of human NCI-H23 cells by sulforhodamine B colorimetric method. The format is functional. The method in brief:
as §1

Experiment [29] can be described thus: Growth inhibition of human RXF631L cells by sulforhodamine B colorimetric method. It counts as functional. The note with it: RXF 631. The essentials: as §1
Experiment [30] deals with MCF7. Put plainly: Growth inhibition of human MCF7 cells by sulforhodamine B colorimetric method. It counts as functional. The method in brief: as §1
Experiment [31] concerns St-4. Put plainly: Growth inhibition of human St-4 cells by sulforhodamine B colorimetric method. The format is functional. The method in brief: as §1
For experiment [32], the system named is OVCAR-3. Put plainly: Growth inhibition of human OVCAR3 cells by sulforhodamine B colorimetric method. The format is functional. The essentials:
as §1

In experiment [33] the test system is ACHN. Put plainly: Growth inhibition of human ACHN cells by sulforhodamine B colorimetric method. It counts as functional. The essentials:
as §1

Experiment [34] deals with OVCAR-8. Put plainly: Growth inhibition of human OVCAR8 cells by sulforhodamine B colorimetric method. It counts as functional. The essentials:
as §1

Experiment [35] relates to LOX IMVI. Put plainly: Growth inhibition of human LOXIMVI cells by sulforhodamine B colorimetric method. It counts as functional. The essentials:
as §1

For experiment [36], the system named is MKN-74. Put plainly: Growth inhibition of human MKN74 cells by sulforhodamine B colorimetric method. It counts as functional. The method in brief: as §1
In experiment [37] the test system is DMS-114. Put plainly: Growth inhibition of human DMS114 cells by sulforhodamine B colorimetric method. It counts as functional. The essentials:
as §1

Experiment [38] has as its system HCT-116. Put plainly: Growth inhibition of human HCT116 cells by sulforhodamine B colorimetric method. The format is functional. The method in brief:
as §1

Experiment [39] relates to KM12. Put plainly: Growth inhibition of human KM12 cells by sulforhodamine B colorimetric method. It counts as functional. The essentials: as §1
Experiment [40] can be described thus: Selectivity index, ratio of IC50 for mouse HDAC6 to IC50 for human HDAC1. The essentials:
(§2)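 FLAG-tagged HDAC1 or HDAC6 was expressed in cells grown 24 h in DMEM, then lysed in Tris/NaCl/EDTA/NP40 buffer. The enzyme was immunoprecipitated with anti-FLAG M2 and eluted with FLAG peptide. It was incubated with Ac-KGLGK(Ac)-MCA (2 mM stock) and 100 μM DTT at 37 °C for 30 min, then trypsin at 37 °C for 15 min. AMC fluorescence was read. IC50 is the mean±SD of ≥3 curves. The ratios are computed from these IC50s.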

The test system of experiment [41] is SF-295. Put plainly: Growth inhibition of human SF295 cells by sulforhodamine B colorimetric method. The format is functional. The method in brief: as §1
The target of experiment [42] is Histone deacetylase 1 (Homo sapiens) (UniProt Q13547). Put plainly: Ratio of FK228 IC50 to compound IC50 for human HDAC1 using Ac-KGLGK(Ac)-MCA as substrate after 30 mins by fluorescence assay. The essentials:
as §2

For experiment [43], the system named is SNB-75. Put plainly: Growth inhibition of human SNB75 cells by sulforhodamine B colorimetric method. It counts as functional. The method in brief:
as §1

pIC50: −log10 of the molar value.

Sequence of Histone deacetylase 1 (Homo sapiens) (Q13547 whole entry): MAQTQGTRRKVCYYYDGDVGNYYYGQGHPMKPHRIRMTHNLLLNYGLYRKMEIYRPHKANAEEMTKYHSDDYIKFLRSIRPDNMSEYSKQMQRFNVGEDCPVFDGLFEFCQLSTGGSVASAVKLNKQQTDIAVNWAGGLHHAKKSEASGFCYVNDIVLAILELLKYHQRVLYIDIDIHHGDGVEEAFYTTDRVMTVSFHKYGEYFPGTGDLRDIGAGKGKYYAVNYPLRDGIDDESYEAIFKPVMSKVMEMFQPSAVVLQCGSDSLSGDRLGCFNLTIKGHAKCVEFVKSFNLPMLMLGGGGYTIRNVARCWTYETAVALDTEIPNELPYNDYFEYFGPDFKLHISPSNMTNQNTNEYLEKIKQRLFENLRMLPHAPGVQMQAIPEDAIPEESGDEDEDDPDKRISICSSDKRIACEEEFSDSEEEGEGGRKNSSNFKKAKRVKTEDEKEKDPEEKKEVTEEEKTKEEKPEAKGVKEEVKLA
Sequence of Protein deacetylase HDAC6 (Q9Z2V5 whole entry): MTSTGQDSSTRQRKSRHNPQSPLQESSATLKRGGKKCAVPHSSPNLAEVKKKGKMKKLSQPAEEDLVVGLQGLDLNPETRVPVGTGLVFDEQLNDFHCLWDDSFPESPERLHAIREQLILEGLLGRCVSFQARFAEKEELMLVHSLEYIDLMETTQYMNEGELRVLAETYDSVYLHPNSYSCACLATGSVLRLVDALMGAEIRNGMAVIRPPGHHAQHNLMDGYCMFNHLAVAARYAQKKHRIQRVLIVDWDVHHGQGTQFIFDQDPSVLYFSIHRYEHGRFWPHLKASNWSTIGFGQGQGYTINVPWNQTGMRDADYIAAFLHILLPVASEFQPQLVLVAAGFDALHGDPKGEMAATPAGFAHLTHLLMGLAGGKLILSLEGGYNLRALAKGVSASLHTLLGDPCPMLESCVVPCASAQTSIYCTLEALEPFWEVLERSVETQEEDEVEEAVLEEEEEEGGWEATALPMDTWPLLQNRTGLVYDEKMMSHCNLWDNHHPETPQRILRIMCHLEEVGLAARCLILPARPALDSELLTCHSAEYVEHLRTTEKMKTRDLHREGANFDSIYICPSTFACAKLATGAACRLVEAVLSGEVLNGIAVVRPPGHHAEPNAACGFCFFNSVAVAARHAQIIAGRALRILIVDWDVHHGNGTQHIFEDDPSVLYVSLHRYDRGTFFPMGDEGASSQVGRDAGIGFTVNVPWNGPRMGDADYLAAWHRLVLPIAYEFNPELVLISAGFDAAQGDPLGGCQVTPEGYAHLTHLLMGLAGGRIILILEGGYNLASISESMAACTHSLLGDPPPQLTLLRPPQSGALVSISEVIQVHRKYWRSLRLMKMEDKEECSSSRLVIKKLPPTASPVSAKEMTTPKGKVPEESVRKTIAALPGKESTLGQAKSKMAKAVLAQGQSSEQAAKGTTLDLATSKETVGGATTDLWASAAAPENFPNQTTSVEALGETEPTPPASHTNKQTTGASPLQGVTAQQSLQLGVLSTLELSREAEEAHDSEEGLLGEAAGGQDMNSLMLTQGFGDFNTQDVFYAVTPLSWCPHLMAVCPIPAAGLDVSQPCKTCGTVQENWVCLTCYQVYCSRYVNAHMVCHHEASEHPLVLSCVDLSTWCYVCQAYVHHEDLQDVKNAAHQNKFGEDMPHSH

Usually IC50 stands for the point on the concentration scale where inhibition reaches its midpoint. Higher therefore signals lower potency. On to `CCC(C)[C@H]1NC(=O)[C@H]2CSSCC/C=C/[C@H](CC(=O)N[C@H](C)C(=O)N2)OC(=O)C[C@@H]1O` (stereo partly drawn) [spiruchostatin B], for which the IC50 in experiment [1] was 2.2 nM.
Broadly, the GI50 is the concentration that inhibits growth by half. A word on the pIC50: it is the negative decadic logarithm of the IC50, by convention in mol/L. A high value points to a small IC50. For `CC(C)[C@H]1NC(=O)[C@H]2CSSCC/C=C/[C@H](CC(=O)N[C@H](C(C)C)C(=O)N2)OC(=O)C[C@@H]1O` [spiruchostatin D], the 50% growth inhibitory concentration (GI50) came out at 1.2 nM in experiment [2]; 1.5 nM in experiment [3]; 41 nM in experiment [4]; 18 nM in experiment [5]; 5.8 nM in experiment [6]; 0.39 nM in experiment [7]. The GI50 in [8] came out at 0.97 nM; in experiment [9], 2.2 nM; in experiment [10], 2 nM; in experiment [11] it was 1.7 nM; in [12] it was 8.7 nM; in experiment [13] it was 4.7 nM. For the same compound, the GI50 turned out to be 2.3 nM in experiment [14]; 5.1 nM in [15]; 0.58 nM in [16]; 2.8 nM in [17]; 9.5 nM in experiment [18]; 210 nM in [19]. For the same compound, the GI50 in experiment [20] is 3.5 nM; in [21], 4 nM; in experiment [22], 4 nM; in experiment [24] it was 9.6 nM; in [25], 2.7 nM; in [26], 4.1 nM. Moreover, the GI50 in experiment [27] came to 5.2 nM; in [28], 2.5 nM; in [29] it was 5.9 nM; in experiment [30], 2.9 nM; in experiment [31] it was 16 nM; in experiment [32] it was 2.2 nM. The GI50 came to 21 nM in experiment [33]; 2.7 nM in experiment [34]; 1.8 nM in experiment [35]; 2.9 nM in [36]; 3.6 nM in experiment [37]; 1.3 nM in experiment [38]. The values for the GI50 in experiment [39], in experiment [41] and in experiment [43] were 2.6 nM, 5.1 nM and 1.9 nM, respectively. Further, the pIC50 in [23] was 6.62. The results for the Ratio IC50 in experiment [40] and in [42] were 320 and 3, respectively.

Values taken from ChEMBL document CHEMBL2311487, “Total synthesis of bicyclic depsipeptides spiruchostatins C and D and investigation of their histone deacetylase inhibitory and antiproliferative activities” (Eur J Med Chem, 2013).
